# Tests used:
# Leishmania infantum [1] = assay: Antimicrobial activity against Leishmania infantum promastigotes assessed as increase in hypodiploid cell formation after 24 hrs by flow cytometry; type: functional, organism-based
# Outline: (§1)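 Exponentially growing L. infantum promastigotes (2 × 10^6/ml, strain M/CAN/ES/96/BCN150 MON-1) exposed 24 h to increasing drug concentrations; DNA content analysed by flow cytometry, scoring percentage of hypodiploid cells as DNA degradation.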
# Leishmania infantum [2] = assay: Antimicrobial activity against Leishmania infantum promastigotes; type: functional; conditions: read-out: LD50 (the source's name)
# Outline: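 L. infantum promastigotes (M/CAN/ES/96/BCN150 MON-1), exponentially growing at 2 × 10^6 parasites/ml, incubated 24 h with increasing drug concentrations; stained with 5 µM propidium iodide and dead (PI-positive) parasites counted by flow cytometry; 50% lethal dose estimated from concentration–response fit.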
# Leishmania infantum [3] = assay: Antimicrobial activity against Leishmania infantum promastigotes assessed as increase in DNA degradation after 24 hrs by flow cytometry; type: functional, organism-based; outline: as §1
# Leishmania infantum [4] = assay: Induction of apoptosis in Leishmania infantum promastigotes cells harboring pX63 expression vector at 40 uM after 24 hrs by TUNEL assay; type: functional
# Outline: (§2)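 Wild-type promastigotes or those transfected with empty pX63, pX63-bcl-XL (HA-tagged) or pX63-hrk (FLAG-tagged) left untreated or exposed to 40 µM drug for 24 h; DNA nicks labelled by TUNEL, imaged by confocal microscopy with PI and DIC; percentage TUNEL-positive cells from image analysis, mean ± SD, n = 3.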
# Leishmania infantum [5] = assay: Induction of apoptosis in Leishmania infantum promastigotes cells harboring with plasmid pX63 carrying Bcl-XL gene at 40 uM after 24 hrs by TUNEL assay; type: functional; outline: as §2
# Leishmania infantum [6] = assay: Induction of apoptosis in Leishmania infantum promastigotes cells harboring with plasmid pX63 carrying Hrk gene at 40 uM after 24 hrs by TUNEL assay; type: functional; outline: as §2
# Leishmania infantum [7] = assay: Induction of apoptosis in wild-type Leishmania infantum promastigotes cells at 40 uM after 24 hrs by TUNEL assay; type: functional; outline: as §2
Compound,Activity (Leishmania infantum [1]),LC50 (Leishmania infantum [2]) [µM],Activity (Leishmania infantum [3]),Activity (Leishmania infantum [4]) [%],Activity (Leishmania infantum [5]) [%],Activity (Leishmania infantum [6]) [%],Activity (Leishmania infantum [7]) [%]
CCCCCCCCCCCCCCCCOP(=O)([O-])OCC[N+](C)(C)C [MILTEFOSINE],Dose-dependent effect,47,Dose-dependent effect,–,–,–,–
CCCCCCCCCCCCCCCCCCOCC(COP(=O)([O-])OCC[N+](C)(C)C)OC (stereo not given) [EDELFOSINE],Dose-dependent effect,27,Dose-dependent effect,47.4,26.7,92.5,42.5

# Source: ChEMBL document CHEMBL1275508, “Edelfosine induces an apoptotic process in Leishmania infantum that is regulated by the ectopic expression of Bcl-XL and Hrk” (2008)
